Results as given in ChEMBL document CHEMBL3232885, “Synthesis, characterization and pharmacological screening of some novel 5-imidazopyrazole incorporated polyhydroquinoline derivatives” (Eur J Med Chem, 2014).
In brackets after ≈: the same amount, converted by molar mass.

Key:
Plasmodium falciparum = experiment: Antimalarial activity against chloroquine/quinine sensitive Plasmodium falciparum assessed as parasite growth inhibition after 48 hrs; assay type: functional, organism-based
Candida albicans = experiment: Antifungal activity against Candida albicans MTCC 227 assessed as growth inhibition after 24 to 48 hrs by broth microdilution method; assay type: functional
How it was run: (§1)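 Fungal nutrition used Sabouraud Dextrose broth with inoculum at 10⁸ CFU mL⁻¹ by turbidity. Serial compound dilutions were made in 2% DMSO in water. Growth was noted on subculture after 24 and 48 h. MIC was taken as the highest dilution preventing visible turbidity after spot subculture.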

Aspergillus fumigatus = experiment: Antifungal activity against Aspergillus fumigatus MTCC 3008 assessed as growth inhibition after 24 to 48 hrs by broth microdilution method; assay type: functional; how it was run: as §1
Streptococcus pneumoniae = experiment: Antibacterial activity against Streptococcus pneumoniae MTCC 1936 assessed as growth inhibition after 24 to 48 hrs by broth microdilution method; assay type: functional
How it was run: (§2)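 Bacteria were grown in Mueller-Hinton broth with inoculum adjusted to 10⁸ CFU mL⁻¹ by turbidity. Compounds were serially diluted in 2% aqueous DMSO and incubated at 37 °C overnight. Growth was checked by subculture at 24 and 48 h. MIC was taken as the highest dilution with no turbidity after spot subculture.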

Vibrio cholerae = experiment: Antibacterial activity against Vibrio cholerae MTCC 3906 assessed as growth inhibition after 24 to 48 hrs by broth microdilution method; assay type: functional
Salmonella typhi = experiment: Antibacterial activity against Salmonella typhi MTCC 98 assessed as growth inhibition after 24 to 48 hrs by broth microdilution method; assay type: functional, Salmonella enterica subsp. enterica serovar Typhi; details: Salmonella enterica
Escherichia coli = experiment: Antibacterial activity against Escherichia coli MTCC 443 assessed as growth inhibition after 24 to 48 hrs by broth microdilution method; assay type: functional; how it was run: as §2
[1] = test system: Mycobacterium tuberculosis; experiment: Antitubercular activity against Mycobacterium tuberculosis H37Rv assessed as inhibition of colony formation at 250 ug/mL after 2 to 4 weeks by Lowensteine-Jensen method relative to control; assay type: functional
Clostridium tetani = experiment: Antibacterial activity against Clostridium tetani MTCC 449 assessed as growth inhibition after 24 to 48 hrs by broth microdilution method; assay type: functional
[2] = test system: Mycobacterium tuberculosis; experiment: Antitubercular activity against Mycobacterium tuberculosis H37Rv assessed as inhibition of colony formation at 100 ug/mL after 2 to 4 weeks by Lowensteine-Jensen method relative to control; assay type: functional
Bacillus subtilis = experiment: Antibacterial activity against Bacillus subtilis MTCC 441 assessed as growth inhibition after 24 to 48 hrs by broth microdilution method; assay type: functional; how it was run: as §2

Compound	IC50 (Plasmodium falciparum)	MIC (Candida albicans)	MIC (Aspergillus fumigatus)	MIC (Streptococcus pneumoniae)	MIC (Vibrio cholerae)	MIC (Salmonella typhi)	MIC (Escherichia coli)	inhibition at 250 µg/mL [1]	MIC (Clostridium tetani)	inhibition at 100 µg/mL [2]	MIC (Bacillus subtilis)
C=C[C@H]1CN2CC[C@H]1C[C@H]2[C@H](O)c1ccnc2ccc(OC)cc12 [QUININE]	0.268 mg/L (≈ 0.826 µM)	–	–	–	–	–	–	–	–	–	–
NYSTATIN	–	100 mg/L	500 mg/L	–	–	–	–	–	–	–	–
CCOC(=O)C1=C(N)N(c2ccc(OC)cc2)C2=C(C(=O)CC(C)(C)C2)C1c1c(C)nn(-c2ccccc2)c1-n1ccnc1 (stereo not given)	1.49 mg/L (≈ 2.51 µM)	1000 mg/L (≈ 1690 µM)	1000 mg/L (≈ 1690 µM)	100 mg/L (≈ 169 µM)	250 mg/L (≈ 422 µM)	200 mg/L (≈ 337 µM)	100 mg/L (≈ 169 µM)	25%	250 mg/L (≈ 422 µM)	20%	125 mg/L (≈ 211 µM)
CCOC(=O)C1=C(N)N(c2ccc(O)cc2)C2=C(C(=O)CCC2)C1c1c(C)nn(-c2ccccc2)c1-n1ccnc1 (stereo not given)	0.067 mg/L (≈ 0.122 µM)	500 mg/L (≈ 908 µM)	500 mg/L (≈ 908 µM)	250 mg/L (≈ 454 µM)	200 mg/L (≈ 363 µM)	200 mg/L (≈ 363 µM)	62.5 mg/L (≈ 114 µM)	41%	200 mg/L (≈ 363 µM)	37%	200 mg/L (≈ 363 µM)
Cc1nn(-c2ccccc2)c(-n2ccnc2)c1C1C(C#N)=C(N)N(c2ccc(O)cc2)C2=C1C(=O)CC(C)(C)C2 (stereo not given)	1.23 mg/L (≈ 2.31 µM)	500 mg/L (≈ 941 µM)	1000 mg/L (≈ 1880 µM)	200 mg/L (≈ 376 µM)	250 mg/L (≈ 470 µM)	250 mg/L (≈ 470 µM)	200 mg/L (≈ 376 µM)	94%	500 mg/L (≈ 941 µM)	94%	250 mg/L (≈ 470 µM)
CC1(C)S[C@@H]2[C@H](NC(=O)[C@H](N)c3ccccc3)C(=O)N2[C@H]1C(=O)O [AMPICILLIN]	–	–	–	100 mg/L (≈ 286 µM)	50 mg/L (≈ 143 µM)	10 mg/L (≈ 28.6 µM)	10 mg/L (≈ 28.6 µM)	–	100 mg/L (≈ 286 µM)	–	100 mg/L (≈ 286 µM)
Cc1nn(-c2ccccc2)c(-n2ccnc2)c1C1C(C#N)=C(N)N(c2ccccc2)C2=C1C(=O)CC(C)(C)C2 (stereo not given)	1.08 mg/L (≈ 2.1 µM)	1000 mg/L (≈ 1940 µM)	500 mg/L (≈ 970 µM)	500 mg/L (≈ 970 µM)	100 mg/L (≈ 194 µM)	125 mg/L (≈ 242 µM)	100 mg/L (≈ 194 µM)	33%	500 mg/L (≈ 970 µM)	28%	250 mg/L (≈ 485 µM)
Cc1nn(-c2ccccc2)c(-n2ccnc2)c1C1C(C#N)=C(N)N(c2cccc(O)c2)C2=C1C(=O)CC(C)(C)C2 (stereo not given)	0.034 mg/L (≈ 0.064 µM)	1000 mg/L (≈ 1880 µM)	500 mg/L (≈ 941 µM)	200 mg/L (≈ 376 µM)	62.5 mg/L (≈ 118 µM)	250 mg/L (≈ 470 µM)	200 mg/L (≈ 376 µM)	38%	200 mg/L (≈ 376 µM)	34%	500 mg/L (≈ 941 µM)
Cc1nn(-c2ccccc2)c(-n2ccnc2)c1C1C(C(N)=O)=C(N)N(c2ccccc2)C2=C1C(=O)CC(C)(C)C2 (stereo not given)	0.62 mg/L (≈ 1.16 µM)	250 mg/L (≈ 468 µM)	1000 mg/L (≈ 1870 µM)	200 mg/L (≈ 375 µM)	250 mg/L (≈ 468 µM)	250 mg/L (≈ 468 µM)	200 mg/L (≈ 375 µM)	7%	125 mg/L (≈ 234 µM)	4%	125 mg/L (≈ 234 µM)
Cc1nn(-c2ccccc2)c(-n2ccnc2)c1C1C(C#N)=C(N)N(c2ccc(Cl)cc2)C2=C1C(=O)CC(C)(C)C2 (stereo not given)	0.073 mg/L (≈ 0.133 µM)	> 1000 mg/L	500 mg/L (≈ 909 µM)	125 mg/L (≈ 227 µM)	250 mg/L (≈ 454 µM)	500 mg/L (≈ 909 µM)	500 mg/L (≈ 909 µM)	84%	125 mg/L (≈ 227 µM)	76%	200 mg/L (≈ 364 µM)
O=C(O)c1cn(C2CC2)c2cc(N3CCNCC3)c(F)cc2c1=O [CIPROFLOXACIN]	–	–	–	–	50 mg/L (≈ 151 µM)	10 mg/L (≈ 30.2 µM)	–	–	–	–	100 mg/L (≈ 302 µM)
Cc1ccc(N2C(N)=C(C#N)C(c3c(C)nn(-c4ccccc4)c3-n3ccnc3)C3=C2CC(C)(C)CC3=O)cc1 (stereo not given)	1.07 mg/L (≈ 2.03 µM)	1000 mg/L (≈ 1890 µM)	1000 mg/L (≈ 1890 µM)	125 mg/L (≈ 236 µM)	250 mg/L (≈ 472 µM)	62.5 mg/L (≈ 118 µM)	200 mg/L (≈ 378 µM)	90%	100 mg/L (≈ 189 µM)	80%	100 mg/L (≈ 189 µM)
CCn1cc(C(=O)O)c(=O)c2cc(F)c(N3CCNCC3)cc21 [NORFLOXACIN]	–	–	–	250 mg/L (≈ 783 µM)	50 mg/L (≈ 157 µM)	50 mg/L (≈ 157 µM)	50 mg/L (≈ 157 µM)	–	25 mg/L (≈ 78.3 µM)	–	25 mg/L (≈ 78.3 µM)
Cc1nn(-c2ccccc2)c(-n2ccnc2)c1C1C(C(N)=O)=C(N)N(c2ccc(Cl)cc2)C2=C1C(=O)CC(C)(C)C2 (stereo not given)	0.059 mg/L (≈ 0.104 µM)	250 mg/L (≈ 440 µM)	1000 mg/L (≈ 1760 µM)	200 mg/L (≈ 352 µM)	500 mg/L (≈ 880 µM)	250 mg/L (≈ 440 µM)	250 mg/L (≈ 440 µM)	75%	200 mg/L (≈ 352 µM)	66%	200 mg/L (≈ 352 µM)
CO[C@H]1/C=C/O[C@@]2(C)Oc3c(C)c(O)c4c(O)c(c(/C=N/N5CCN(C)CC5)c(O)c4c3C2=O)NC(=O)/C(C)=C\C=C\[C@H](C)[C@H](O)[C@@H](C)[C@@H](O)[C@@H](C)[C@H](OC(C)=O)[C@@H]1C [RIFAMPIN]	–	–	–	–	–	–	–	98%	–	98%	–
Cc1nn(-c2ccccc2)c(-n2ccnc2)c1C1C(C#N)=C(N)N(c2ccccc2O)C2=C1C(=O)CC(C)(C)C2 (stereo not given)	0.71 mg/L (≈ 1.34 µM)	1000 mg/L (≈ 1880 µM)	500 mg/L (≈ 941 µM)	125 mg/L (≈ 235 µM)	125 mg/L (≈ 235 µM)	250 mg/L (≈ 470 µM)	250 mg/L (≈ 470 µM)	45%	200 mg/L (≈ 376 µM)	38%	100 mg/L (≈ 188 µM)
COC1=CC(=O)C[C@@H](C)[C@]12Oc1c(Cl)c(OC)cc(OC)c1C2=O [GRISEOFULVIN]	–	100 mg/L (≈ 283 µM)	100 mg/L (≈ 283 µM)	–	–	–	–	–	–	–	–
COc1ccc(N2C(N)=C(C#N)C(c3c(C)nn(-c4ccccc4)c3-n3ccnc3)C3=C2CC(C)(C)CC3=O)cc1 (stereo not given)	0.086 mg/L (≈ 0.158 µM)	1000 mg/L (≈ 1830 µM)	500 mg/L (≈ 916 µM)	100 mg/L (≈ 183 µM)	250 mg/L (≈ 458 µM)	100 mg/L (≈ 183 µM)	200 mg/L (≈ 367 µM)	91%	100 mg/L (≈ 183 µM)	88%	125 mg/L (≈ 229 µM)
O=C(N[C@H](CO)[C@H](O)c1ccc([N+](=O)[O-])cc1)C(Cl)Cl [CHLORAMPHENICOL]	–	–	–	100 mg/L (≈ 309 µM)	50 mg/L (≈ 155 µM)	50 mg/L (≈ 155 µM)	10 mg/L (≈ 30.9 µM)	–	25 mg/L (≈ 77.4 µM)	–	50 mg/L (≈ 155 µM)
Cc1nn(-c2ccccc2)c(-n2ccnc2)c1C1C(C(N)=O)=C(N)N(c2ccc(O)cc2)C2=C1C(=O)CCC2 (stereo not given)	0.033 mg/L (≈ 0.0633 µM)	1000 mg/L (≈ 1920 µM)	1000 mg/L (≈ 1920 µM)	250 mg/L (≈ 479 µM)	500 mg/L (≈ 959 µM)	100 mg/L (≈ 192 µM)	200 mg/L (≈ 383 µM)	67%	200 mg/L (≈ 383 µM)	60%	200 mg/L (≈ 383 µM)
